pIC50: −log10 of the molar value.
Columns and labels:
[1] = system: MDA-MB-231 cells; assay: Ki-67 immunofluorescence staining for proliferation; format: cell-based, human; conditions: MDA-MB-231, 1 μM, 72 hours
[2] = system: TU-BcX-4IC tumors; assay: qRT-PCR of ex vivo treated PDX tumor pieces; format: cell-based, human; conditions: TU-BcX-4IC tumor pieces, 1 μM, 72 hours
[3] = system: TU-BcX-49S cells; assay: qRT-PCR of epithelial and mesenchymal genes; format: cell-based, human
[4] = molecular target: T1, NEK2 (Homo sapiens, UniProt P51955); assay: Kinase inhibition assay; format: biochemical; conditions: 1 μM
T1 sequence (P51955 1-445): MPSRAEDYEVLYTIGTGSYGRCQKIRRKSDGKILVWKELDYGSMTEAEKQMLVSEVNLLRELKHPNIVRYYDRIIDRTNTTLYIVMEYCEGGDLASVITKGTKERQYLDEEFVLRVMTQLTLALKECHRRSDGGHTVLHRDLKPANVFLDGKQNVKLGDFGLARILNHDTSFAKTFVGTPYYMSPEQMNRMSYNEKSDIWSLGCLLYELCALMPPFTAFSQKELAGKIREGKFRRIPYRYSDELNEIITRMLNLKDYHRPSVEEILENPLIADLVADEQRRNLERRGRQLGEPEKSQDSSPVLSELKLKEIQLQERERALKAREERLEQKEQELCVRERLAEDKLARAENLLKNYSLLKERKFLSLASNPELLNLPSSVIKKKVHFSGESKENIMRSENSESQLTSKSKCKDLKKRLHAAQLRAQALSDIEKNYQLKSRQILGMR

[5] = system: BT-549 cells; assay: Crystal violet staining, cells remaining / viability dose-response; format: cell-based, human
In short: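 Cells were plated at 5,000/well in 5% charcoal-stripped DMEM for 48 h, then exposed to test compound or DMSO vehicle for 72 h at 37 °C, 5% CO2. They were fixed with glutaraldehyde for 20 min and stained for 20 min with 0.1% crystal violet in 90% methanol. After overnight drying, cells were lysed in 33% acetic acid and read at 620 nm. Signal was normalized to DMSO and plotted as dose-response.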

[6] = system: MDA-MB-231 M2 spheres; assay: In vivo inoculation of pre-treated spheres, tumorigenesis and metastasis; design: species or system SCID/Beige mice; conditions: MDA-MB-231 M2 spheres pre-treated 1 μM 72 hours; all cell concentrations
In short: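 M2 spheres were treated 72 h at 1 μM or with DMSO under low attachment, dissociated with TrypLE, and counted by Trypan Blue so that only viable cells were injected. Cells (1,000–200,000) went bilaterally into the mammary fat pads of SCID/Beige mice (N=5). Tumors were caliper-measured biweekly, then resected; mice were killed 20 days later. Lungs and livers were formalin-fixed, paraffin-embedded and H&E-stained, and metastases were quantified.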

[7] = system: TU-BcX-2O0 tumors; assay: qRT-PCR of ex vivo treated PDX tumor pieces; format: cell-based, human; conditions: TU-BcX-2O0 tumor pieces, 1 μM, 72 hours
[8] = system: TU-BcX-4IC cells; assay: Crystal violet staining, cells remaining / viability dose-response; format: cell-based, human; conditions: 1 μM, 72 hours
[9] = molecular target: LOK (Homo sapiens, UniProt O94804); assay: Kinase inhibition assay; format: biochemical; conditions: 1 μM
[10] = system: BT-549 cells; assay: qRT-PCR of epithelial and mesenchymal genes; format: cell-based, human; conditions: BT-549, 1 μM, 72 hours
In short: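 Cells were treated 72 h with test compound (1 μM) or DMSO. Total RNA was column-isolated and checked for quantity and quality by absorbance (260, 280 nm). Then 2 μg total RNA was reverse-transcribed and gene expression measured by qRT-PCR.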

[11] = system: TU-BcX-4IC cells; assay: Transwell migration assay; format: cell-based, human; conditions: pretreated 1 μM 72 hours, 24 hours migration
In short: (§1)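 Cells were pretreated 72 h with test compound (1 μM) or DMSO, and viable cells were then seeded into transwell chambers for 24 h. Non-migrated cells were removed. Migrated cells were fixed, crystal violet-stained, imaged by brightfield and counted. Counts were normalized to DMSO per cell line; triplicate experiments.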

[12] = system: BT549 cells; assay: Transwell migration assay; format: cell-based, human; conditions: BT549, pretreated 1 μM 72 hours, 24 hours migration
In short: as §1

[13] = molecular target: PLK1 (Homo sapiens, UniProt P53350); assay: Kinase inhibition assay; format: biochemical; conditions: 1 μM
[14] = system: PDX organoids (PDX-Os) created from TU-BcX-4IC; assay: Live/dead fluorescence stain of patient-derived organoids; format: cell-based; conditions: 1 μM, 72 hours, Calcein-AM/EthD-III
In short: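 Explants (2 × 2 mm) from passaged TU-BcX-4IC tumours were grown out for 7 days in 3D culture, giving mixed tumour and stromal cells. Organoids were moved to ultra-low-attachment spheroid wells and exposed to test compound or DMSO for 72 h. They were then stained with Calcein-AM (2 μM, live) and EthD-III (5 μM, dead) and imaged by confocal microscopy, 5 images per well.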

[15] = system: TU-BcX-4IC M2 spheres; assay: In vivo inoculation of pre-treated spheres, tumorigenesis and metastasis; design: species or system SCID/Beige mice; conditions: 100,000 cells per injection
In short: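 TU-BcX-4IC M2 spheres were pre-exposed to test compound (1 μM) or DMSO for 72 h under low attachment. Spheres were dissociated to single cells with TrypLE, and only trypan blue-excluding viable cells were used. 100,000 cells/injection went bilaterally into the mammary fat pad of SCID/Beige mice (5/group). Tumours were measured biweekly by caliper, then resected. Mice were killed 20 days later, and lungs and livers were formalin-fixed, paraffin-embedded and H&E-stained for metastases.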

[16] = system: TU-BcX-4IC M2 spheres; assay: Mammosphere formation and area quantification; format: cell-based, human; conditions: 7 days treatment
In short: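 Cells were plated at 1,000/well in low-attachment plates in serum-free F12/DMEM with B-27 and left 24 h to form spheres. Spheres were then exposed to test compound or DMSO for one week, re-dosed every three days. Spheres were imaged at 40X or 100X, and length and width were measured to calculate area, which was compared with DMSO controls.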

[17] = system: MDA-MB-231 M2 spheres; assay: Mammosphere formation and area quantification; format: cell-based, human; conditions: MDA-MB-231, 7 days treatment
In short: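 MDA-MB-231 cells were seeded at 1,000/well in low-attachment wells in serum-free F12/DMEM plus B-27 and allowed 24 h to form spheres. Spheres were then treated with test compound or DMSO for one week, re-dosed every three days. Imaging was at 40X or 100X. Sphere length and width were measured, area was calculated, and values were compared with DMSO controls.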

[18] = TU-BcX-4IC M2 spheres pre-treated 1 μM 72 hours

LOK, sequence (O94804 whole entry): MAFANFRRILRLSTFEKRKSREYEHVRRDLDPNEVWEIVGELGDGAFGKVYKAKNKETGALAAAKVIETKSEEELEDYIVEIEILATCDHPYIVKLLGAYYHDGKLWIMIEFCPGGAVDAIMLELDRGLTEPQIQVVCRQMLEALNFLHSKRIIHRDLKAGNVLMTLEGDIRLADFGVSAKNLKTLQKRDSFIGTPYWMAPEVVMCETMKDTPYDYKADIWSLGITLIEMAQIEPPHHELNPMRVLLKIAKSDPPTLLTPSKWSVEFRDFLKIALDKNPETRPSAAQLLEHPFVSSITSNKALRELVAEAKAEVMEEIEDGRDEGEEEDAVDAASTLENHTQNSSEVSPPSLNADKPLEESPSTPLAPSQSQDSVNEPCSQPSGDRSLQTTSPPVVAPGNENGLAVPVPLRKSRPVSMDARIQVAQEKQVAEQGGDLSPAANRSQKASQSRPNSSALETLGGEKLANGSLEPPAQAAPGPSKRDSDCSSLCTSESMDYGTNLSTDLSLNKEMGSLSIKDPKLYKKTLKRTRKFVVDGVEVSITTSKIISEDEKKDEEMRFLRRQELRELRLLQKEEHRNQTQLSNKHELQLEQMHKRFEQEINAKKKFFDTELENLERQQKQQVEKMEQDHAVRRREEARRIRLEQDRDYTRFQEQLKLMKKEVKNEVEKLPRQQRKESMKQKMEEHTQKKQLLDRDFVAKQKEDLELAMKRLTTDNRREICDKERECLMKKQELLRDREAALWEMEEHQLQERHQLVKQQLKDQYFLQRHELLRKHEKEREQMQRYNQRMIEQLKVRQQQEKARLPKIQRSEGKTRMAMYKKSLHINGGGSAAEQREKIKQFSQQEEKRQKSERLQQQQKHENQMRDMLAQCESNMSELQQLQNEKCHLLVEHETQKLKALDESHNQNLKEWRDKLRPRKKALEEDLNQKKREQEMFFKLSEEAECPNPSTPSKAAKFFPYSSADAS
PLK1, sequence (P53350 whole entry): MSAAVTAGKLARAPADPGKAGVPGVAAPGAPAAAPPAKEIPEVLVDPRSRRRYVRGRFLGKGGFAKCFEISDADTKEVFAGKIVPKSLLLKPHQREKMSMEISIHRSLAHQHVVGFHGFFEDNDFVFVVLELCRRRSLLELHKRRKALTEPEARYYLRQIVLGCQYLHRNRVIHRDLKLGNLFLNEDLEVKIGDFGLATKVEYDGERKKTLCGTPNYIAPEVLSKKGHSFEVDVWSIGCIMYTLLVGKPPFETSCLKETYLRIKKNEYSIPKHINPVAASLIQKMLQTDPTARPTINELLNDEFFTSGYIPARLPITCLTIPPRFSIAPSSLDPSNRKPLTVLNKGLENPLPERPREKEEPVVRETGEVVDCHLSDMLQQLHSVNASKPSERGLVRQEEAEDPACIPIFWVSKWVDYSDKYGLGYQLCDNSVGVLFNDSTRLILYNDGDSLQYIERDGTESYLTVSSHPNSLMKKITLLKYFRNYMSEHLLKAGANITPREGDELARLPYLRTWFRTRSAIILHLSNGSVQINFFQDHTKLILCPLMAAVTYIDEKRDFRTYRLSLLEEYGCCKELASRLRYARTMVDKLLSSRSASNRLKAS

## C[C@@H](Oc1cc(-n2cnc3ccc(NC(=O)NC(C)(C)C)cc32)sc1C(N)=O)c1ccccc1Cl [GSK346294A]
[1]
  Ki-67 positive cells (cell proliferation): increased the total number of cells expressing the Ki-67 marker
[2]
  MMP9 mRNA levels: did not reduce MMP9 levels
  Reversal of mesenchymal phenotype on a transcript level: did not reverse the mesenchymal phenotype
[3]
  cFOS mRNA expression: Neither GSK346294A nor GSK448459A suppressed cFOS mRNA expression
[3]; compared to DMSO controls
  CDH1 mRNA expression: increased CDH1 expression
[4]
  Binding activity to NEK2: 5%
[5]; BT-549, 1 μM, 72 hours
  Number of cells remaining compared to DMSO controls: decreased the number of cells remaining
[5]; Homo sapiens, BT-549, 72 h, read-out: IC-50, number of cells remaining
  pIC50: 6.00
[6]
  Area and number of lung and liver metastases: consistently suppressed both overall area and number of metastases in all cell concentrations, although not significantly
[7]
  MMP9 mRNA levels: did not reduce MMP9 levels
  Reversal of mesenchymal phenotype on a transcript level: did not reverse the mesenchymal phenotype
[8]
  Number of cells remaining compared to DMSO controls: decreased the number of cells remaining
[9]
  Activity against LOK: moderate activity
  Binding activity to LOK: 36%
[10]
  CDH1 mRNA expression: significantly reduced CDH1 mRNA expression
  MMP9 mRNA expression: Neither GSK346294A nor GSK448459A affected MMP9 expression
  SNAI1 mRNA expression: no significant effects on SNAI1 expression
  cFOS mRNA expression: suppressive effects in all three TNBC cell lines, although not significantly
[11]
  Transwell cell migration: most suppressive effects on cell migration
[12]
  Transwell cell migration: most suppressive effects on cell migration
[13]
  Activity against PLK1: strong activity
[14]
  Cytotoxicity to PDX organoids: not cytotoxic
[15]; [18]
  Area of liver metastases: did not suppress
  Area of lung metastasis: suppressed area of lung metastasis
  Total number of lung lesions: significantly suppresses total number of lesions
  Tumor formation of pre-treated spheres: significantly suppressed tumor formation
[15]; TU-BcX-4IC MS2 spheres pre-treated 1 μM 72 hours
  Number of liver metastases: did not suppress
[16]
  Mammosphere formation (sphere area): significantly suppressed mammosphere formation
[17]
  Sphere area: significantly increased sphere area
